Measurements published in ChEMBL document CHEMBL2424622, “Development of amino-pyrimidine inhibitors of c-Jun N-terminal kinase (JNK): kinase profiling guided optimization of a 1,2,3-benzotriazole lead” (Bioorg Med Chem Lett, 2013).

Experiments:
[1] = biological target: Tyrosine-protein kinase JAK2 (Homo sapiens) (UniProt O60674); assay: Competitive binding affinity to JAK2 kinase domain 2 (unknown origin) at 10 uM in presence of ATP relative to control
In short: (§1)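 In vitro ATP-site competition binding assay, part of profiling against a diverse panel of 128 kinases. Each compound was tested at a single concentration of 10 µM. Kinome selectivity was summarized as S15 selectivity scores.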

[2] = biological target: Mitogen-activated protein kinase 10 (Homo sapiens, UniProt P53779); assay: Competitive binding affinity to JNK3 (unknown origin) at 10 uM in presence of ATP relative to control
Chain of Mitogen-activated protein kinase 10 (P53779 whole entry): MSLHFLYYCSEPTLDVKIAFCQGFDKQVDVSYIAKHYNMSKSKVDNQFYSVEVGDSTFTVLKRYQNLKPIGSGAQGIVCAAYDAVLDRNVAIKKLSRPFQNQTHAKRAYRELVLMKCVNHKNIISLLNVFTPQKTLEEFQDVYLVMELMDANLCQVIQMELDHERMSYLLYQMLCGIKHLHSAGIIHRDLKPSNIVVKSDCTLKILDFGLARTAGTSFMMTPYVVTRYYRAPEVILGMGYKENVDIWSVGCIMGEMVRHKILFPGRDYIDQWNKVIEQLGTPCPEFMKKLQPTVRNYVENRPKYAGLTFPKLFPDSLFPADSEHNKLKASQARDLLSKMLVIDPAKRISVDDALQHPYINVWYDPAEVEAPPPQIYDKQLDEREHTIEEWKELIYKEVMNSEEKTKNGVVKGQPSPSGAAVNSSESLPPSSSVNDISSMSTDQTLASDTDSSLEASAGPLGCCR
In short: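 In vitro ATP-site competition binding assay across a diverse panel of 128 kinases, with each compound tested at a single concentration. Kinase binding is expressed relative to control.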

[3] = biological target: Fibroblast growth factor receptor 1 (Homo sapiens) (UniProt P11362); assay: Competitive binding affinity to FGFR1 (unknown origin) at 10 uM in presence of ATP relative to control; in short: as §1
Chain of Fibroblast growth factor receptor 1 (Homo sapiens) (P11362 22-822 limits assumed): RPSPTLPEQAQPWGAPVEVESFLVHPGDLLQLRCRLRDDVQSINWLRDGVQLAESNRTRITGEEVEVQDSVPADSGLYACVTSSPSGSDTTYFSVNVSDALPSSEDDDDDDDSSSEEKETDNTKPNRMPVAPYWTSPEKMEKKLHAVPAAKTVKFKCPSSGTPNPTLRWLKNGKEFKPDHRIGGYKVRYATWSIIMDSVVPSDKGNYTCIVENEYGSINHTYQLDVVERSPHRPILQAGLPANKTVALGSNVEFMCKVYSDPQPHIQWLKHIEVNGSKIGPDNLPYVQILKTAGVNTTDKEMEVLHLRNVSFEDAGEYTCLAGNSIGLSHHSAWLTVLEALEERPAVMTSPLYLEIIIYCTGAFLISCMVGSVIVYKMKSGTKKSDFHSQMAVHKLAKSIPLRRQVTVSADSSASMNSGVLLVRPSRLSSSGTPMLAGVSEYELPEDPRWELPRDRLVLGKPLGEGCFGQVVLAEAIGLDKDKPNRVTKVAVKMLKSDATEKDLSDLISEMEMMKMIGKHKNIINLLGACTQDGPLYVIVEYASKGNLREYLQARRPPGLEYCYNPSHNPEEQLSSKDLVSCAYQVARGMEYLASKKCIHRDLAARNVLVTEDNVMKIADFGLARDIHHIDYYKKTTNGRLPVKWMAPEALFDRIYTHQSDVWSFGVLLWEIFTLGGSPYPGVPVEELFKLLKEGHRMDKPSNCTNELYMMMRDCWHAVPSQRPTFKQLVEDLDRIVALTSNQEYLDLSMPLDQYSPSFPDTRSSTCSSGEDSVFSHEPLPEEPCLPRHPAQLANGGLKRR

[4] = biological target: Protein-tyrosine kinase 2-beta (Homo sapiens) (UniProt Q14289); assay: Competitive binding affinity to PTK2B (unknown origin) at 10 uM in presence of ATP relative to control
In short: (§2)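 In vitro ATP-site competition binding assay across a diverse panel of 128 kinases, with compound tested at a single concentration. Kinase selectivity scores (S15) were calculated from the panel profiles.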

[5] = biological target: T1, Ephrin type-A receptor 8 (Homo sapiens) (UniProt P29322); assay: Competitive binding affinity to EPHA8 (unknown origin) at 10 uM in presence of ATP relative to control; in short: as §1
T1 sequence (whole entry): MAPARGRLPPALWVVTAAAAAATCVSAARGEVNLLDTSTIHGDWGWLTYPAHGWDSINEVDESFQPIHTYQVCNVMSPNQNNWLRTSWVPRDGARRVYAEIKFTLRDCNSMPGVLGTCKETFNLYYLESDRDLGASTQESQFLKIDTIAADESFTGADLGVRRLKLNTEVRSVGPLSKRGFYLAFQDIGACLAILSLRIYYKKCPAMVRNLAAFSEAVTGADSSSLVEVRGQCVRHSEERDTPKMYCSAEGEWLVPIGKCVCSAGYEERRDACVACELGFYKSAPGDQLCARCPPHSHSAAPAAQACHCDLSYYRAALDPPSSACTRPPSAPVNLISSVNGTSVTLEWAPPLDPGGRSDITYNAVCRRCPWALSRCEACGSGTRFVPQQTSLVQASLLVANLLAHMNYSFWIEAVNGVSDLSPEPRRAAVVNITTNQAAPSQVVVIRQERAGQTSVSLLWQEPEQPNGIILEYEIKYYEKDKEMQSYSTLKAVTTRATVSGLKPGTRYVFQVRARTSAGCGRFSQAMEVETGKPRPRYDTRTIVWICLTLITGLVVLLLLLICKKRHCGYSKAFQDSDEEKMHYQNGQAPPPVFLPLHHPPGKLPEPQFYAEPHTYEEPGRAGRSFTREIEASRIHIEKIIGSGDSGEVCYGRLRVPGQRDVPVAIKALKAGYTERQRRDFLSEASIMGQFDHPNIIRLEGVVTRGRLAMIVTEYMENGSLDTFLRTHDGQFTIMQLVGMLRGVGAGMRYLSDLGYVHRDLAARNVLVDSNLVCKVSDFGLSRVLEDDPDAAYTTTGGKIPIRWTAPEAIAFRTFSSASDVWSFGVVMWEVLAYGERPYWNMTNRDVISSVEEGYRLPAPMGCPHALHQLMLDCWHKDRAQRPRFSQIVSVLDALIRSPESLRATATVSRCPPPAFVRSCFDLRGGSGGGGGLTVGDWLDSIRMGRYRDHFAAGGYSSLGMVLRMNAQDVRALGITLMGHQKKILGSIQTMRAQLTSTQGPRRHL

[6] = biological target: Tyrosine-protein kinase Fgr (Homo sapiens) (UniProt P09769); assay: Competitive binding affinity to FGR (unknown origin) at 10 uM in presence of ATP relative to control; in short: as §1
Chain of Tyrosine-protein kinase Fgr (Homo sapiens) (P09769 2-529 limits assumed): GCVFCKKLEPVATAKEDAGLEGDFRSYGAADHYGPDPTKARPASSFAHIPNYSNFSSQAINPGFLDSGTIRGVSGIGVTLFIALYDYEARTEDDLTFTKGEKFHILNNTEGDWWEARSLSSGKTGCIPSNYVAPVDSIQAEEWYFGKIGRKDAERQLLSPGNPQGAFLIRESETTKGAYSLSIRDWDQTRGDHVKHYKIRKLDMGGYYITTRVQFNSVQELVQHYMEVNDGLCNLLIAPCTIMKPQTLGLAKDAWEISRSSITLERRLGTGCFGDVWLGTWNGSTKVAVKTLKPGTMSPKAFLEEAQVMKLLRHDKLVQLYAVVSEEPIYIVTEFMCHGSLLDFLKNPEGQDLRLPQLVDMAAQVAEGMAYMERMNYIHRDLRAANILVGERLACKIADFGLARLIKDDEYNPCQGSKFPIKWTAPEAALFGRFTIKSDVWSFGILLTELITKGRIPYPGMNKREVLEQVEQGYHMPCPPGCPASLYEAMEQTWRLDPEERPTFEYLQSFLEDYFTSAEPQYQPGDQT

[7] = biological target: T2, Serine/threonine-protein kinase PLK4 (Homo sapiens) (UniProt O00444); assay: Competitive binding affinity to PLK4 (unknown origin) at 10 uM in presence of ATP relative to control; in short: as §2
T2 sequence (whole entry): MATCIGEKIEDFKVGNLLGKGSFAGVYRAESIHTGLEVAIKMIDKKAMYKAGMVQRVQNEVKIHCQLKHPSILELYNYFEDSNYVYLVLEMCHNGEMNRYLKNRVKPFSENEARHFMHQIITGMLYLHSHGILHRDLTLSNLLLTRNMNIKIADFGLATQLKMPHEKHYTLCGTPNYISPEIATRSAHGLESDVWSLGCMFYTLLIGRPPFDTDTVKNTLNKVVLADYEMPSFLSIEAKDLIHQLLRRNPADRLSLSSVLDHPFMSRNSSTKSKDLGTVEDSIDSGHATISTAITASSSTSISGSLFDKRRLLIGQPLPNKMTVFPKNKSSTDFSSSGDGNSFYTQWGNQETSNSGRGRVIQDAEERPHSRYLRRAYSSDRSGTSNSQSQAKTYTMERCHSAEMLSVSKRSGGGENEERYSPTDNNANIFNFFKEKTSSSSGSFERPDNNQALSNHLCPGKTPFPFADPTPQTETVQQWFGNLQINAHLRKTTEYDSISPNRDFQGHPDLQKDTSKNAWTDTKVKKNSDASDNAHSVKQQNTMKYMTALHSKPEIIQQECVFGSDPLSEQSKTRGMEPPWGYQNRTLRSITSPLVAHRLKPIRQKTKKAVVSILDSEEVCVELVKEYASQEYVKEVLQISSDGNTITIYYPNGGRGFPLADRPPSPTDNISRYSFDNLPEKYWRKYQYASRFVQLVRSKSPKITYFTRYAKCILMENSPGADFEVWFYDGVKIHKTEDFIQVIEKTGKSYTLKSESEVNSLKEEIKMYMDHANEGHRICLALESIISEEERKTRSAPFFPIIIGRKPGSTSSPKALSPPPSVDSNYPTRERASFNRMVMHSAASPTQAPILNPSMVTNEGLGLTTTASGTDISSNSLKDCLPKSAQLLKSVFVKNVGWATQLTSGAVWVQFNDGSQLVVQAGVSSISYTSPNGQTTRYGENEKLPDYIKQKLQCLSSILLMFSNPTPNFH

[8] = biological target: RAC-alpha serine/threonine-protein kinase (Homo sapiens) (UniProt P31749); assay: Competitive binding affinity to AKT1 (unknown origin) at 10 uM in presence of ATP relative to control
Chain of RAC-alpha serine/threonine-protein kinase (Homo sapiens) (P31749 whole entry): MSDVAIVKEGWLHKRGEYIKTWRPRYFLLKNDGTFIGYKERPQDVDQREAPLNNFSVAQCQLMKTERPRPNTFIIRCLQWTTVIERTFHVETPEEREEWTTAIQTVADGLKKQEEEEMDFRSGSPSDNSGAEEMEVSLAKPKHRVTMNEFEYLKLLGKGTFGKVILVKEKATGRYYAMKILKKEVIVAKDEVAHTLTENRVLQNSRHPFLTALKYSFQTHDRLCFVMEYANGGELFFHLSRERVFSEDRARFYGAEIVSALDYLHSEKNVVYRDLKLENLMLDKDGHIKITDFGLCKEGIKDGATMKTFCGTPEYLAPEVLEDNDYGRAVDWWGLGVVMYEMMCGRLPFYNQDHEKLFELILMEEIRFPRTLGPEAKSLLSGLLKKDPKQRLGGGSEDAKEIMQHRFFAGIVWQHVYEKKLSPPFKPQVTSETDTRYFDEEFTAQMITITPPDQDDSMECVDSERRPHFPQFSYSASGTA

[9] = biological target: Receptor tyrosine-protein kinase erbB-4 (Homo sapiens) (UniProt Q15303); assay: Competitive binding affinity to ERBB4 (unknown origin) at 10 uM in presence of ATP relative to control; in short: as §1
Chain of Receptor tyrosine-protein kinase erbB-4 (Homo sapiens) (Q15303 whole entry): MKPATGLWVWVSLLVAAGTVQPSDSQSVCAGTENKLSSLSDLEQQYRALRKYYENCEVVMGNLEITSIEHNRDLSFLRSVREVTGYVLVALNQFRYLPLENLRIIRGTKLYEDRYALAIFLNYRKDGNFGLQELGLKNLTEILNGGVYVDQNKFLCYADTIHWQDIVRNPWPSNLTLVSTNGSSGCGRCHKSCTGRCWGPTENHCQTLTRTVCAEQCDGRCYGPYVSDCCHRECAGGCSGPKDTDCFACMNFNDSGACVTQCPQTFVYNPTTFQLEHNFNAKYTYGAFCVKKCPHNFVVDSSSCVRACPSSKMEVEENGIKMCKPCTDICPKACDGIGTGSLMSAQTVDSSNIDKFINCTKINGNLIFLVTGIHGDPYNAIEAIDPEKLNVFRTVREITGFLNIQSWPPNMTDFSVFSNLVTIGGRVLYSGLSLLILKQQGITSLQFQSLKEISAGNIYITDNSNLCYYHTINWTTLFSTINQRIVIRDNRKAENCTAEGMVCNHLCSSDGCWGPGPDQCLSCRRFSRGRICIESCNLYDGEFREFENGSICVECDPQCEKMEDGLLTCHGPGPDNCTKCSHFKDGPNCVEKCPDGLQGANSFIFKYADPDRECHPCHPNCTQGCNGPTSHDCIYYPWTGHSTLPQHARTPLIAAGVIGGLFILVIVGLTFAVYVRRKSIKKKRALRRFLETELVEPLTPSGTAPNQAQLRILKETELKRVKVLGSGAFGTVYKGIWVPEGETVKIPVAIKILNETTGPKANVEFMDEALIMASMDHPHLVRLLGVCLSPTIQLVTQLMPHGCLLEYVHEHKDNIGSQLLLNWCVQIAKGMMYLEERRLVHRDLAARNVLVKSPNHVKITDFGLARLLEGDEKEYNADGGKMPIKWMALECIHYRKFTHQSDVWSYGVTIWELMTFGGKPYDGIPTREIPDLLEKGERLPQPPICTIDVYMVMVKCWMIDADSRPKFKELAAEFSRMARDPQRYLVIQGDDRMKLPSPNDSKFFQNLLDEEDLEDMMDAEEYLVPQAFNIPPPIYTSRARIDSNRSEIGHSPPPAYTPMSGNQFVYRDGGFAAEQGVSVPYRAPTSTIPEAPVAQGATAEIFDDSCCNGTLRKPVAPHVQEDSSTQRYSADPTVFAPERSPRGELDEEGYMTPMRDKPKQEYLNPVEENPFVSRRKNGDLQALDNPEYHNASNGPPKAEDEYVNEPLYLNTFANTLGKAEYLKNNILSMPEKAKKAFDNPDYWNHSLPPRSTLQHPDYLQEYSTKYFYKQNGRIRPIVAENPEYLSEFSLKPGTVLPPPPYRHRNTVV

Chain of Tyrosine-protein kinase JAK2 (Homo sapiens) (O60674 whole entry, the tested form may be a part): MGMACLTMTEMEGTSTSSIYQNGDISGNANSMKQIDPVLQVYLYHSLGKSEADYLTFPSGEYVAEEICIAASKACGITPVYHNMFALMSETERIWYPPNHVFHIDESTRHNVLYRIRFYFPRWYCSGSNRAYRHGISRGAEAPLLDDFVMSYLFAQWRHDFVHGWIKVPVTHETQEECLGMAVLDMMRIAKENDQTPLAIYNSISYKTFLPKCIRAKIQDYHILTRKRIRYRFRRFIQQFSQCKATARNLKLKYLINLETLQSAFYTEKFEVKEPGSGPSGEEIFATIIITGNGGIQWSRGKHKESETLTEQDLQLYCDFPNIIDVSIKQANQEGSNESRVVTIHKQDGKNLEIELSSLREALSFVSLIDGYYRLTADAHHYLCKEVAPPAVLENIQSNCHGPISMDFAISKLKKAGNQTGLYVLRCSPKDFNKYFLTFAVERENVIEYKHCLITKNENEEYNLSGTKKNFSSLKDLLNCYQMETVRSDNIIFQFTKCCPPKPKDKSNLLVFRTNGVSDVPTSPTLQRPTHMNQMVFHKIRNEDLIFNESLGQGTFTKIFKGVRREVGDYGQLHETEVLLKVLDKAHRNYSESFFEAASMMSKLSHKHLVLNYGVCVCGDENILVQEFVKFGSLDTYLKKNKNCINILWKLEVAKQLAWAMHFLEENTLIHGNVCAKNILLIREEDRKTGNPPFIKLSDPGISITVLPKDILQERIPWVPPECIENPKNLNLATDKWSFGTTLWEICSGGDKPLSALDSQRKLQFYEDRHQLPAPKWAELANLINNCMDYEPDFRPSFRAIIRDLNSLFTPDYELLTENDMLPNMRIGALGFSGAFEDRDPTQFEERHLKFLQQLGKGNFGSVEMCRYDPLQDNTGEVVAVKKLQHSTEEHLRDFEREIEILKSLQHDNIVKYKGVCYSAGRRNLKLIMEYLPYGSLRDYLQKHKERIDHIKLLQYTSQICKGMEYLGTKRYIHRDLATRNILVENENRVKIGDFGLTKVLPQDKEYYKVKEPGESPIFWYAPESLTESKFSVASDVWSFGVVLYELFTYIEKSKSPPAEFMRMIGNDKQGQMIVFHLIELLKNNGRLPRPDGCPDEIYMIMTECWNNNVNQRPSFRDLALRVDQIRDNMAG

inhibition [1]	inhibition [2]	inhibition [3]	inhibition [4]	inhibition [5]	inhibition [6]	inhibition [7]	inhibition [8]	inhibition [9]	SMILES
< 50%	100%	< 50%	< 50%	< 50%	< 50%	63%	< 50%	< 50%	O[C@H]1CC[C@H](Nc2nccc(-n3ncc4ccccc43)n2)CC1
< 50%	100%	< 50%	< 50%	< 50%	< 50%	< 50%	< 50%	< 50%	O[C@H]1CC[C@H](Nc2nccc(-n3ccc4ccccc43)n2)CC1
< 50%	100%	< 50%	< 50%	< 50%	80%	< 50%	< 50%	< 50%	N[C@H]1CC[C@H](Nc2nccc(-n3nnc4ccccc43)n2)CC1
96%	100%	80%	77%	< 50%	80%	100%	< 50%	< 50%	O[C@H]1CC[C@H](Nc2nccc(-c3n[nH]c4ccccc34)n2)CC1
72%	100%	< 50%	< 50%	< 50%	75%	< 50%	< 50%	< 50%	O[C@H]1CC[C@H](Nc2nccc(-n3nnc4ccccc43)n2)CC1
	> 85%								CS(=O)(=O)CCCOc1cccc2c1ccn2-c1ccnc(N[C@H]2CC[C@H](C(=O)N3CCC(O)CC3)CC2)n1
< 50%	100%	< 50%	< 50%	< 50%	82%	71%	< 50%	< 50%	O=C([C@H]1CC[C@H](Nc2nccc(-n3nnc4ccccc43)n2)CC1)N1CCOCC1
